ChEMBL document CHEMBL1154934, “Identification of piperazine-bisamide GHSR antagonists for the treatment of obesity” (Bioorg Med Chem Lett, 2010)
Blank lines part the entries; values can stand above or below the compound they belong to.

Experiments:
[1] = biological target: 5-hydroxytryptamine receptor 2A (Homo sapiens, UniProt P28223); assay: Inhibition of 5HT2A (receptor)
[2] = biological target: T1, 5-hydroxytryptamine receptor 2C (Homo sapiens, UniProt P28335); assay: Inhibition of 5HT2C (receptor)
T1 sequence (P28335 whole entry): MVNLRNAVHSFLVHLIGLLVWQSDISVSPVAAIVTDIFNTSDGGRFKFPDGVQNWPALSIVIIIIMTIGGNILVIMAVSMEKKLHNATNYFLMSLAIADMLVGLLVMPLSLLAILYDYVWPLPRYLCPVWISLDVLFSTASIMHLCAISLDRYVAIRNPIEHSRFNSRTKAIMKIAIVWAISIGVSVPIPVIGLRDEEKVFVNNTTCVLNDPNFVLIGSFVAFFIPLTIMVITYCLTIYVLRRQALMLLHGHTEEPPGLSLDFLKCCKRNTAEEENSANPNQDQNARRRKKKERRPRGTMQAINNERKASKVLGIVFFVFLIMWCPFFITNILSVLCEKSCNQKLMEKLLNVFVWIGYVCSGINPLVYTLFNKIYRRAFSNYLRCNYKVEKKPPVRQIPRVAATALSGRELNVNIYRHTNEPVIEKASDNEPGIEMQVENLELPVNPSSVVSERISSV

[3] = biological target: Sodium-dependent serotonin transporter (Homo sapiens, UniProt P31645); assay: Inhibition of SERT
Sodium-dependent serotonin transporter, sequence (P31645 whole entry): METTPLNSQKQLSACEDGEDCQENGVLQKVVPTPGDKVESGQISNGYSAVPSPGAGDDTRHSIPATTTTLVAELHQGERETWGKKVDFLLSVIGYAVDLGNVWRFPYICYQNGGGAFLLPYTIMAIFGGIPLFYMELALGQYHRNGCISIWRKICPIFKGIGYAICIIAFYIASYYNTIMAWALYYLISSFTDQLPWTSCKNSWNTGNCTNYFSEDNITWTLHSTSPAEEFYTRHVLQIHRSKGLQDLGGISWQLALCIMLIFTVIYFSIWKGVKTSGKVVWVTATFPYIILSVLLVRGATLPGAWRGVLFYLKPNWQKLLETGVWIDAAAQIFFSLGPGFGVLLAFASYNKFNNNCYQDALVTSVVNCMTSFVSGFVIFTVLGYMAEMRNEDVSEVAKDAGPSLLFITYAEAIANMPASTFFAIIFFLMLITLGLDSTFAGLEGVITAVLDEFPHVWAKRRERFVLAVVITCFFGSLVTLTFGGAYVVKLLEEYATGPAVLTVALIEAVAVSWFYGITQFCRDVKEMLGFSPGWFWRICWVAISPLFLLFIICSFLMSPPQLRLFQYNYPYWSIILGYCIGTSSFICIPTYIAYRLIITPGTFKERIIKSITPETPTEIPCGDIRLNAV

[4] = biological target: T2, Alpha-2A adrenergic receptor (Homo sapiens, UniProt P08913); assay: Inhibition of alpha2A adrenergic receptor
T2 sequence (P08913 whole entry): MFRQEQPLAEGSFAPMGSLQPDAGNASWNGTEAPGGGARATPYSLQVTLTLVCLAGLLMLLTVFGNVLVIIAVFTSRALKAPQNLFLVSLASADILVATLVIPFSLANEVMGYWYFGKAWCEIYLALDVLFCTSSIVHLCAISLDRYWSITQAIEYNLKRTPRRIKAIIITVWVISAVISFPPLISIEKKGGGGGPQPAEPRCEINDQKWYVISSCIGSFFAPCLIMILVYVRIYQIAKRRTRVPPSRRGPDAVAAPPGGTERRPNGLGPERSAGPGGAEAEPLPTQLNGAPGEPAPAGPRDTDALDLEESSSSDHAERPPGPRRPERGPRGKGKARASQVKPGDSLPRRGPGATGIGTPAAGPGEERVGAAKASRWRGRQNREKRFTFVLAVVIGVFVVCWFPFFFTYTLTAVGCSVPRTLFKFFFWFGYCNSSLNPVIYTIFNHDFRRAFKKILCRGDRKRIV

[5] = biological target: D(2) dopamine receptor (Homo sapiens, UniProt P14416); assay: Inhibition of dopamine D2 receptor
D(2) dopamine receptor, sequence (P14416 whole entry): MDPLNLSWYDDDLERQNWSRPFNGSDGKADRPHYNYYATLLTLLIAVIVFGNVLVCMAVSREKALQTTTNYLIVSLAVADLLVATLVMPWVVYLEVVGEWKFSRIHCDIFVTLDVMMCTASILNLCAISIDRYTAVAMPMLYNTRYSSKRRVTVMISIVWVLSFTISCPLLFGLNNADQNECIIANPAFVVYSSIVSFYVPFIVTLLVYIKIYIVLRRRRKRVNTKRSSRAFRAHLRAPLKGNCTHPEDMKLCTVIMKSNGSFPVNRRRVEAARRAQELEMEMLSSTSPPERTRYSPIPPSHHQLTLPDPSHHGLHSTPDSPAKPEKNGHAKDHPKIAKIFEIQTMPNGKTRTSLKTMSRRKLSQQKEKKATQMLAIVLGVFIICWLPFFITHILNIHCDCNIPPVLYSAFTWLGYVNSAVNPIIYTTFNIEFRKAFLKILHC

[6] = biological target: D(3) dopamine receptor (Homo sapiens, UniProt P35462); assay: Inhibition of dopamine D3 receptor
D(3) dopamine receptor, sequence (P35462 whole entry): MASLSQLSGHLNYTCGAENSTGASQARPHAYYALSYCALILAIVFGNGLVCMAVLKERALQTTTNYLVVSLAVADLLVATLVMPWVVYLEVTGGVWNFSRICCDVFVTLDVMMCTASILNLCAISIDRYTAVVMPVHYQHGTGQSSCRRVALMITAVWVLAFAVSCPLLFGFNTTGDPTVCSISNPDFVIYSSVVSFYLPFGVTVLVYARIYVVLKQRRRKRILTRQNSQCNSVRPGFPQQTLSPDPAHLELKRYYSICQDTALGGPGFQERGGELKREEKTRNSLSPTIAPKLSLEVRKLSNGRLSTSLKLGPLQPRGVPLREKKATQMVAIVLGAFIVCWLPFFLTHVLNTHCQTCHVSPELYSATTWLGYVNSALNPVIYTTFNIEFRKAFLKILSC

[7] = biological target: Sodium-dependent dopamine transporter (Homo sapiens, UniProt Q01959); assay: Inhibition of DAT
[8] = biological target: Mu-type opioid receptor (Homo sapiens, UniProt P35372); assay: Inhibition of mu opioid receptor
[9] = biological target: Kappa-type opioid receptor (Homo sapiens, UniProt P41145); assay: Inhibition of kappa opioid receptor
Kappa-type opioid receptor, sequence (P41145 whole entry): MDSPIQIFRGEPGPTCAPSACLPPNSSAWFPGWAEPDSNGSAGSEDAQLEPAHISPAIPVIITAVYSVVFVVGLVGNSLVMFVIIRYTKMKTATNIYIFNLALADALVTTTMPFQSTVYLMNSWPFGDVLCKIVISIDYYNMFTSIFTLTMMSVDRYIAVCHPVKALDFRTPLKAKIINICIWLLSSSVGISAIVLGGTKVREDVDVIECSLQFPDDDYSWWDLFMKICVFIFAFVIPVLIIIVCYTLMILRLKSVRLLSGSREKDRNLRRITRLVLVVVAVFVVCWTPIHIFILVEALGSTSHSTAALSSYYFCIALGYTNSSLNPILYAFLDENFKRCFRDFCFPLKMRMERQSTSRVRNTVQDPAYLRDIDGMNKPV

[10] = biological target: Muscarinic acetylcholine receptor M3 (Homo sapiens, UniProt P20309); assay: Inhibition of muscarinic M3 receptor
Muscarinic acetylcholine receptor M3, sequence (P20309 whole entry): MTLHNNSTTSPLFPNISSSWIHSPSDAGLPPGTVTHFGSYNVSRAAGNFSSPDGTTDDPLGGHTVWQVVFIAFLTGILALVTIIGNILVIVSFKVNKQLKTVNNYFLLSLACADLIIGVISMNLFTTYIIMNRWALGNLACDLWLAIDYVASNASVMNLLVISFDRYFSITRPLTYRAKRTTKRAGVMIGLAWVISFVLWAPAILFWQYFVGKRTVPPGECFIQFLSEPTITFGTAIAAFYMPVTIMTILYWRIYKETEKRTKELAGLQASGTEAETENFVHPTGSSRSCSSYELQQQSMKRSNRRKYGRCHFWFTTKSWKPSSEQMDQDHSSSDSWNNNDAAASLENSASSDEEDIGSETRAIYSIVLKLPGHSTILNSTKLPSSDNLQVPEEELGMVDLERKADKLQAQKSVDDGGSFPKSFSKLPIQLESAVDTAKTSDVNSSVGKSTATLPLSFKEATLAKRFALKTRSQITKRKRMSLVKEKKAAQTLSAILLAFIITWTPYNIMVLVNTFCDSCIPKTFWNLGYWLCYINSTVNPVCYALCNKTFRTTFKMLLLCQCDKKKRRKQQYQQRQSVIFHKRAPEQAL

[11] = biological target: Sodium-dependent noradrenaline transporter (Homo sapiens, UniProt P23975); assay: Inhibition of NET
Sodium-dependent noradrenaline transporter, sequence (P23975 whole entry): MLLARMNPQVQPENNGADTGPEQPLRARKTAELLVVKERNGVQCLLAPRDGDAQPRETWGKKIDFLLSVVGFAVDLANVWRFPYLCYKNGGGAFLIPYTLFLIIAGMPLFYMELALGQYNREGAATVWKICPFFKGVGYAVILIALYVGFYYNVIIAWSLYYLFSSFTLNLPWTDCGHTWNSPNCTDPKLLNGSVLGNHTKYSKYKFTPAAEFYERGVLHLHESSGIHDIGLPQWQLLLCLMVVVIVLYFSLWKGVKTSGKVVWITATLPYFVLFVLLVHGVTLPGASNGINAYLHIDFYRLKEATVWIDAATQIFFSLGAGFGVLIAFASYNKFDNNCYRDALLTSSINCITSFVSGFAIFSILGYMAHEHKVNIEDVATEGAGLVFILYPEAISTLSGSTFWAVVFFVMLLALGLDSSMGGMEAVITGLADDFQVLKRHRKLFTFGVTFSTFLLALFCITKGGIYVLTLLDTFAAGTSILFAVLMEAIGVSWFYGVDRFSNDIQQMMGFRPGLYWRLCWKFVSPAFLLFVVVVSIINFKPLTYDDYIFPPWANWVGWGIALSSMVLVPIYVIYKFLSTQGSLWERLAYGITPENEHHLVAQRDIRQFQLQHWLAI

[12] = biological target: Histamine H2 receptor (Homo sapiens, UniProt P25021); assay: Inhibition of histamine H2 receptor
Histamine H2 receptor, sequence (P25021 whole entry): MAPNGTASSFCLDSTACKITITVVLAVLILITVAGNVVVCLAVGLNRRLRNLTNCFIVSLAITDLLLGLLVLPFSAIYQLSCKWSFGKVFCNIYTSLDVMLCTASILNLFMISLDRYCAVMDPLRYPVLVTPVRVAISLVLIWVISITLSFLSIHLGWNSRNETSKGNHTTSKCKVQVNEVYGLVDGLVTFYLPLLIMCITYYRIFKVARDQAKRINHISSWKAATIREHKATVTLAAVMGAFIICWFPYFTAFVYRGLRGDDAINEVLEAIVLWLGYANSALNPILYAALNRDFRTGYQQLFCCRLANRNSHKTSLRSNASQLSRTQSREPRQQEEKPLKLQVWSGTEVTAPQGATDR

[13] = biological target: T3, Growth hormone secretagogue receptor type 1 (Homo sapiens, UniProt Q92847); assay: Antagonist activity at human GHSR expressed in CHOK1 cells assessed as inhibition of ghrelin-induced intracellular calcium flux by aequorin flash luminescence assay; type: functional, cell-based, CHO-K1
T3 sequence (Q92847 whole entry): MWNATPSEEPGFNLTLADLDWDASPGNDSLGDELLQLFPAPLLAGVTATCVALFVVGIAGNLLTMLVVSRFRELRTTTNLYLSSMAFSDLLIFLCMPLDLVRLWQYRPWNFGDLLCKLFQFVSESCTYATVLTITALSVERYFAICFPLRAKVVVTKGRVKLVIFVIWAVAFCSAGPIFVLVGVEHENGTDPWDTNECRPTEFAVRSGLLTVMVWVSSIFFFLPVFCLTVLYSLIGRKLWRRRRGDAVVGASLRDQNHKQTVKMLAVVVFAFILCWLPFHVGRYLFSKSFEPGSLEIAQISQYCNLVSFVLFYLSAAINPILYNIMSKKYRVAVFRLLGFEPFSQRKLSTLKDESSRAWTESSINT
How it was run: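 Aequorin flash luminescence in CHO-K1 cells stably co-expressing human ghrelin receptor and aequorin. […] IC50 values are means of three determinations.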

[14] = biological target: T3, Growth hormone secretagogue receptor type 1; assay: Agonist activity at human GHSR expressed in CHO cells assessed as increase in ghrelin-induced [3H]IP accumulation at 10 uM after 1 hr by scintillation counting relative to ghrelin; type: functional, cell-based
How it was run: (§1)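 CHO cells stably expressing human or rat GHSR labelled 12 h with 3H-inositol (1 µCi/mL in DMEM), then exposed to ghrelin or compound at 37 °C for 1.0 h. Lysis with 20 mM formic acid, 4 °C, 4 h. Extract taken onto SPA beads, 12 h in the dark, then radioactivity counted. IP accumulation expressed as % of maximal ghrelin response at 10, 1.0 and 0.1 µM.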

[15] = biological target: Growth hormone secretagogue receptor type 1 (Rattus norvegicus) (UniProt O08725); assay: Agonist activity at rat GHSR expressed in CHO cells assessed as increase in ghrelin-induced [3H]IP accumulation at 10 uM after 1 hr by scintillation counting relative to ghrelin; type: functional, cell-based; how it was run: as §1
Growth hormone secretagogue receptor type 1 (Rattus norvegicus), sequence (O08725 whole entry): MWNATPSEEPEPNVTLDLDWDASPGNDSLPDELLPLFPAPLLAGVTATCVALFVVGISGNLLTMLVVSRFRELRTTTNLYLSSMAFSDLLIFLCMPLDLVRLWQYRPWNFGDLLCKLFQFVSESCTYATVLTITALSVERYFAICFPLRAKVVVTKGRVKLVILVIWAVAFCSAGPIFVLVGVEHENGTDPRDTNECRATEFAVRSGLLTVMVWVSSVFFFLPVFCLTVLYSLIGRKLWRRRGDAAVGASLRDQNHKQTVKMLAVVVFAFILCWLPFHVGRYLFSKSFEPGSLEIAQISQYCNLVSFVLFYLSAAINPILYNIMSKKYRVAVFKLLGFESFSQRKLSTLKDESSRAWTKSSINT

5-hydroxytryptamine receptor 2A, sequence (P28223 whole entry): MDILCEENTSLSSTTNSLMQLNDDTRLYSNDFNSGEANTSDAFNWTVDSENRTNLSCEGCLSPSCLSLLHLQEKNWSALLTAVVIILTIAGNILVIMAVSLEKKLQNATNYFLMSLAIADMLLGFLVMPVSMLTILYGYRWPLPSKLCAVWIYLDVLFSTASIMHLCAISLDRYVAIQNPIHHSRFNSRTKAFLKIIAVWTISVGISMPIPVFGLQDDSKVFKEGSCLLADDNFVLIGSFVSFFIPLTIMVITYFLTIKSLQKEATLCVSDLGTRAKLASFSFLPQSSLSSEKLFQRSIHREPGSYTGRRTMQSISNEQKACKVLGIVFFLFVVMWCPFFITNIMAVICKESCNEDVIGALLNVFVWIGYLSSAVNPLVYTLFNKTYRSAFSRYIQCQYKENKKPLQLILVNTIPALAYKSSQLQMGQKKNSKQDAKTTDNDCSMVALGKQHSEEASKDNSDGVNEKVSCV

Structure (SMILES): COc1ccc(-c2ccc(C(=O)N3CCN(C(=O)c4ccc5cc[nH]c5c4)[C@@H](C)C3)cc2)cc1
Ki [1]: > 10 µM
Ki [2]: > 10 µM
Ki [3]: > 10 µM
Ki [4]: > 10 µM
Ki [5]: > 10 µM
Ki [6]: > 10 µM
Ki [7]: > 10 µM
Ki [8]: > 10 µM
Ki [9]: > 10 µM
Ki [10]: > 10 µM
Ki [11]: > 10 µM
Ki [12]: > 10 µM
IC50 [13]: 0.007 µM
Activity [14]: 33%
Activity [15]: 34%

Structure (SMILES): COc1ccccc1-c1ccc(C(=O)N2CCN(C(=O)c3ccc4cc[nH]c4c3)[C@@H](C)C2)cc1
Ki [1]: > 10 µM
Ki [2]: > 10 µM
Ki [3]: > 10 µM
Ki [4]: > 10 µM
Ki [5]: > 10 µM
Ki [6]: > 10 µM
Ki [7]: > 10 µM
Ki [8]: > 10 µM
Ki [9]: > 10 µM
Ki [10]: > 10 µM
Ki [11]: > 10 µM
Ki [12]: > 10 µM
IC50 [13]: 0.026 µM

Structure (SMILES): Cc1noc(C)c1-c1ccc(C(=O)N2CCN(C(=O)c3ccc4cc[nH]c4c3)[C@@H](C)C2)cc1
IC50 [13]: 0.245 µM
Activity [15]: 5%

Structure (SMILES): C[C@H]1CN(C(=O)c2ccc(-c3cn[nH]c3)cc2)CCN1C(=O)c1ccc2cc[nH]c2c1
IC50 [13]: 0.123 µM
Activity [15]: 17%

Structure (SMILES): C[C@H]1CN(C(=O)c2ccc(-c3cccc(OC(F)(F)F)c3)cc2)CCN1C(=O)c1ccc2cc[nH]c2c1
Ki [1]: > 10 µM
Ki [2]: > 10 µM
Ki [3]: > 10 µM
Ki [4]: > 10 µM
Ki [5]: > 10 µM
Ki [6]: > 10 µM
Ki [7]: > 10 µM
Ki [8]: > 10 µM
Ki [9]: > 10 µM
Ki [10]: > 10 µM
Ki [11]: > 10 µM
Ki [12]: > 10 µM
IC50 [13]: 0.0465 µM

Structure (SMILES): C[C@H]1CN(C(=O)c2ccc(-c3ccccn3)cc2)CCN1C(=O)c1ccc2cc[nH]c2c1
IC50 [13]: 0.0422 µM
Activity [15]: 12%

Structure (SMILES): C[C@H]1CN(C(=O)c2ccc(-c3cncs3)cc2)CCN1C(=O)c1ccc2cc[nH]c2c1
IC50 [13]: 0.065 µM
Activity [15]: 5%

Structure (SMILES): C[C@H]1CN(C(=O)c2ccc(-c3cccnc3)cc2)CCN1C(=O)c1ccc2cc[nH]c2c1
IC50 [13]: 0.143 µM
Activity [15]: 21%

Structure (SMILES): C[C@H]1CN(C(=O)c2ccc(-c3ccc(OC(F)(F)F)cc3)cc2)CCN1C(=O)c1ccc2cc[nH]c2c1
Ki [1]: > 10 µM
Ki [2]: > 10 µM
Ki [3]: > 10 µM
Ki [4]: > 10 µM
Ki [5]: > 10 µM
Ki [6]: > 10 µM
Ki [7]: > 10 µM
Ki [8]: > 10 µM
Ki [9]: > 10 µM
Ki [10]: > 10 µM
Ki [11]: > 10 µM
Ki [12]: > 10 µM
IC50 [13]: 0.136 µM

Structure (SMILES): C[C@H]1CN(C(=O)c2ccc(-c3ccccc3)cc2)CCN1C(=O)c1ccc2cc[nH]c2c1
Ki [1]: > 10 µM
Ki [2]: > 10 µM
Ki [3]: > 10 µM
Ki [4]: > 10 µM
Ki [5]: > 10 µM
Ki [6]: > 10 µM
Ki [7]: > 10 µM
Ki [8]: > 10 µM
Ki [9]: > 10 µM
Ki [10]: > 10 µM
Ki [11]: > 10 µM
Ki [12]: > 10 µM
IC50 [13]: 0.006 µM
Activity [14]: 29%
Activity [15]: 26%

The remaining compounds from weak to strong by IC50 [13], led by results:

IC50 [13]: 6.5 µM
Structure (SMILES): O=C(c1ccc(-c2ccccc2)cc1)N1CCCN(C(=O)c2ccc3cc[nH]c3c2)CC1

IC50 [13]: 0.068 µM
Structure (SMILES): COc1cccc(-c2ccc(C(=O)N3CCN(C(=O)c4ccc5cc[nH]c5c4)C[C@H]3C)cc2)c1

IC50 [13]: 0.02 µM
Activity [15]: 19%
Structure (SMILES): C[C@H]1CN(C(=O)c2ccc(-c3ccccc3)nc2)CCN1C(=O)c1ccc2cc[nH]c2c1

IC50 [13]: 0.009 µM
Activity [15]: 16%
Structure (SMILES): Cc1ccccc1-c1ccc(C(=O)N2CCN(C(=O)c3ccc4cc[nH]c4c3)[C@@H](C)C2)cc1F
